Data: ChEMBL document CHEMBL2375276, “Antibacterial oxazolidinone analogues having a N-hydroxyacetyl-substituted seven-membered [1,2,5]triazepane or [1,2,5]oxadiazepane C-ring unit” (Eur J Med Chem, 2013)
Converted amounts (≈) assume the structure as drawn.

Legend:
Cytochrome P450 1A2 = biological target: T1, Cytochrome P450 1A2 (Homo sapiens, UniProt P05177); assay: Inhibition of human CYP1A2 assessed as ethoxyresorufin O-deethylation after 20 mins by fluorescence plate reader analysis; assay type: ADME
T1 sequence (P05177 whole entry): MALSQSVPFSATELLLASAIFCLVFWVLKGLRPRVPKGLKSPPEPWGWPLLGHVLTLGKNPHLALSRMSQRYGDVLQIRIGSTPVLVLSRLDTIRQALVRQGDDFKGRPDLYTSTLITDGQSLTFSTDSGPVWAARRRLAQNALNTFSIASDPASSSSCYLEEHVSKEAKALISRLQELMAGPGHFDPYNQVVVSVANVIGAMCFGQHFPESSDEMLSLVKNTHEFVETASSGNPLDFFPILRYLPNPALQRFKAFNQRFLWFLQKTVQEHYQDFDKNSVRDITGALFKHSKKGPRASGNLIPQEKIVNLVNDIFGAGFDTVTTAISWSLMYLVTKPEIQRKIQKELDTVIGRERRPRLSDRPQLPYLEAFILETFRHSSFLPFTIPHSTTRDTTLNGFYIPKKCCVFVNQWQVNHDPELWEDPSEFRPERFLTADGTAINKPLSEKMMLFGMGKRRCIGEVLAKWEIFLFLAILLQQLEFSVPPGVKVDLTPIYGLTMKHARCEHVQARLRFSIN
Procedure, shortened: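 Human liver microsomes (0.2 mg protein/mL) with 1 mM NADPH in 50 mM HEPES pH 7.4, 10 mM MgCl2, 0.1 mM EDTA. After centrifugation, supernatant read on a fluorescence plate reader. Standard curve from authentic metabolite added to unincubated reaction mix.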

Cytochrome P450 2D6 = Cytochrome P450 2D6 (Homo sapiens, UniProt P10635); assay: Inhibition of human CYP2D6 assessed as dextromethorphan O-demethylation after 20 mins by LC/MS/MS analysis; assay type: ADME
Procedure, shortened: (§1)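 Human liver microsomes (0.2 mg protein/mL) with 1 mM NADPH in 50 mM HEPES pH 7.4, 10 mM MgCl2, 0.1 mM EDTA. After centrifugation, supernatant metabolite measured by LC/MS/MS. Standard curve from authentic metabolite cocktail added to unincubated reaction mix.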

Cytochrome P450 3A4 = Cytochrome P450 3A4 (Homo sapiens, UniProt P08684); assay: Inhibition of human CYP3A4 assessed as terfenadine hydroxylation after 20 mins by LC/MS/MS analysis; assay type: ADME; procedure, shortened: as §1
MAO-A = biological target: T2, MAO-A (Rattus norvegicus, UniProt P21396); assay: Inhibition of MAO-A in rat forebrain using [14C]5-HT as substrate at 30 uM incubated for 20 mins prior to substrate addition measured after 5 mins by liquid scintillation counting analysis relative to control; assay type: tissue-based; settings: probe [14C]5-HT
T2 sequence (P21396 whole entry): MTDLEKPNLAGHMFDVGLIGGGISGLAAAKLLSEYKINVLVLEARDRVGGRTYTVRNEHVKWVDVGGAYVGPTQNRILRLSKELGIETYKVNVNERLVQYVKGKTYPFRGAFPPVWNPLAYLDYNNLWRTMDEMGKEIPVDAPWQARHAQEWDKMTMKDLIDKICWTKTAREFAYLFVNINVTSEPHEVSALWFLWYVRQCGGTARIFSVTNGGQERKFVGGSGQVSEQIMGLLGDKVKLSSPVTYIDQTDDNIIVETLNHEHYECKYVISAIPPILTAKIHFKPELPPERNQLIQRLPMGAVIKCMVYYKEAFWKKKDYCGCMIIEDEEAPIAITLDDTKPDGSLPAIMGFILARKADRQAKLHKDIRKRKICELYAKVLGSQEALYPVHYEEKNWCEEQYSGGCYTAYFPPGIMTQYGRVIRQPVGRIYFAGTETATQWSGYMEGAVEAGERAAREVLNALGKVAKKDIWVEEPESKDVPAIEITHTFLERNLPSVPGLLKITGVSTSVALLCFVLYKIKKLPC

Staphylococcus aureus [1] = assay: Antibacterial activity against methicillin-resistant Staphylococcus aureus SR3637 infected in JCL/ICR mouse systemic infection model assessed as mortality administered as iv measured over 7 days; assay type: functional; settings: 168 h
Procedure, shortened: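 Five-week-old male JCL/ICR mice (20–25 g), five per group. Infected intraperitoneally with 0.5 or 1.0 mL bacterial suspension (about 100× LD50). Intravenous dosing 1 h post-infection. Mortality followed 7 days; ED50 with 95% confidence limits by logit method.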

Streptococcus pneumoniae = assay: Antibacterial activity against Streptococcus pneumoniae SR26207 clinical isolate assessed as growth inhibition by CLSI broth microdilution method; assay type: functional
Procedure, shortened: (§2)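 MIC by CLSI broth microdilution in cation-adjusted Mueller-Hinton broth; S. pneumoniae medium supplemented with 5% lysed horse blood.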

Staphylococcus aureus [2] = assay: Antibacterial activity against methicillin-resistant Staphylococcus aureus SR3637 assessed as growth inhibition by CLSI broth microdilution method; assay type: functional
Procedure, shortened: (§3)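 MIC by CLSI broth microdilution in cation-adjusted Mueller-Hinton broth. Lowest concentration inhibiting growth taken as MIC.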

Staphylococcus aureus [3] = assay: Antibacterial activity against Staphylococcus aureus SR20549 clinical isolate assessed as growth inhibition by CLSI broth microdilution method; assay type: functional; procedure, shortened: as §2
MAO-B = biological target: T3, MAO-B (Rattus norvegicus, UniProt P19643); assay: Inhibition of MAO-B in rat forebrain using [14C]PEA as substrate at 30 uM incubated for 20 mins prior to substrate addition measured after 10 mins by liquid scintillation counting analysis relative to control; assay type: tissue-based; settings: probe [14C]PEA
T3 sequence (P19643 whole entry): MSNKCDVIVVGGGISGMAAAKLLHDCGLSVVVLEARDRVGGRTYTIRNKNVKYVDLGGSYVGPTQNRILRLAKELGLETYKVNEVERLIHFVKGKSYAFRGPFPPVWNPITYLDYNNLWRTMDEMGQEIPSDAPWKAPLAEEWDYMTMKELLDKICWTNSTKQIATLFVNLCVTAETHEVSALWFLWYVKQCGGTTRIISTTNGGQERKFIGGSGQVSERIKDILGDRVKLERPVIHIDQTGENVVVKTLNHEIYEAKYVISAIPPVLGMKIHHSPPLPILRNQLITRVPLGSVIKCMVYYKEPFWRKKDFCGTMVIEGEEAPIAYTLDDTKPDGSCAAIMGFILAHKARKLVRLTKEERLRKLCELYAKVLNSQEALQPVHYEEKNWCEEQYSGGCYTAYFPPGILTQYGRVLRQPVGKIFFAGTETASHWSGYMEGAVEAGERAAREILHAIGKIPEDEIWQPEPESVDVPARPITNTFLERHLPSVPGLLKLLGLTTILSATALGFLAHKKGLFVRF

Enterococcus faecalis = assay: Antibacterial activity against Enterococcus faecalis SR1004 clinical isolate assessed as growth inhibition by CLSI broth microdilution method; assay type: functional; procedure, shortened: as §2
Moraxella catarrhalis = assay: Antibacterial activity against Moraxella catarrhalis SR26840 clinical isolate assessed as growth inhibition by CLSI broth microdilution method; assay type: functional; procedure, shortened: as §2
Staphylococcus aureus [4] = assay: Antibacterial activity against linezolid-resistant Staphylococcus aureus NRS271 assessed as growth inhibition by CLSI broth microdilution method; assay type: functional; procedure, shortened: as §3
Staphylococcus aureus [5] = assay: Antibacterial activity against methicillin-resistant Staphylococcus aureus SR3637 infected in JCL/ICR mouse systemic infection model assessed as mortality administered as po measured over 7 days; assay type: functional; settings: 168 h
Procedure, shortened: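 Five-week-old male JCL/ICR mice (20–25 g), five per group. Infected intraperitoneally with 0.5 or 1.0 mL bacterial suspension (about 100× LD50). Oral dosing 1 h post-infection. Mortality followed 7 days; ED50 with 95% confidence limits by logit method.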

Enterococcus faecium = assay: Antibacterial activity against Enterococcus faecium SR7940 clinical isolate assessed as growth inhibition by CLSI broth microdilution method; assay type: functional; procedure, shortened: as §2
Cytochrome P450 2C9 = Cytochrome P450 2C9 (Homo sapiens, UniProt P11712); assay: Inhibition of human CYP2C9 assessed as tolbutamide hydroxylation after 20 mins by LC/MS/MS analysis; assay type: ADME; procedure, shortened: as §1
Haemophilus influenzae = assay: Antibacterial activity against Haemophilus influenzae SR27914 clinical isolate assessed as growth inhibition by CLSI broth microdilution method; assay type: functional
Procedure, shortened: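 MIC by CLSI broth microdilution using Haemophilus test medium.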

Staphylococcus aureus [6] = assay: Antibacterial activity against Staphylococcus aureus Smith assessed as growth inhibition by CLSI broth microdilution method; assay type: functional; procedure, shortened: as §2

Sequence of Cytochrome P450 2C9 (P11712 whole entry): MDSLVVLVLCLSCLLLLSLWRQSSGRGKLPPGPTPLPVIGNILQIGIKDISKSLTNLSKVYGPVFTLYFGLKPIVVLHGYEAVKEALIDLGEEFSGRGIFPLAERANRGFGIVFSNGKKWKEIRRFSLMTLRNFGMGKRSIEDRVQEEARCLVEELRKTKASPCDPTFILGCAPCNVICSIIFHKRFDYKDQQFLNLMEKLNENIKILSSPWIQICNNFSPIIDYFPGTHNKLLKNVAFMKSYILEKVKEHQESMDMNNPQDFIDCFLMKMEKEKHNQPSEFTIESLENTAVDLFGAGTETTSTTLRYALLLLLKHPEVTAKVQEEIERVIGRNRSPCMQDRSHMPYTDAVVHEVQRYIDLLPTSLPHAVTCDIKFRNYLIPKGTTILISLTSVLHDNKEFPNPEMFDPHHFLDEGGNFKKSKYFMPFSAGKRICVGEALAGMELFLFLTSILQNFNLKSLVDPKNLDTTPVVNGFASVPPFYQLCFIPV
Sequence of Cytochrome P450 2D6 (P10635 whole entry): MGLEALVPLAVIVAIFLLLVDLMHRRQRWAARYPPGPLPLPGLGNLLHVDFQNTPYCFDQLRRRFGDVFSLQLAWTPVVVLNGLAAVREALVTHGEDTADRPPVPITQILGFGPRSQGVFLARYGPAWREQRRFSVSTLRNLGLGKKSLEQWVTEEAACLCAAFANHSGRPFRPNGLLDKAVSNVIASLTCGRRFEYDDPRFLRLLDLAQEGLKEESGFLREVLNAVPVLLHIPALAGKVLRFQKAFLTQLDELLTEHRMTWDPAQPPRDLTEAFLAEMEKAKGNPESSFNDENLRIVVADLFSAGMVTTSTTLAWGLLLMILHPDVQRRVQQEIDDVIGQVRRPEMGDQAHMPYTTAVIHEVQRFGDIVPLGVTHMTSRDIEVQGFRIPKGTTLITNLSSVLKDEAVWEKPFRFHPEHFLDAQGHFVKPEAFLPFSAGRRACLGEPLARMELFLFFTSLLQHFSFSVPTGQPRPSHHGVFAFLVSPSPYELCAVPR
Sequence of Cytochrome P450 3A4 (P08684 whole entry): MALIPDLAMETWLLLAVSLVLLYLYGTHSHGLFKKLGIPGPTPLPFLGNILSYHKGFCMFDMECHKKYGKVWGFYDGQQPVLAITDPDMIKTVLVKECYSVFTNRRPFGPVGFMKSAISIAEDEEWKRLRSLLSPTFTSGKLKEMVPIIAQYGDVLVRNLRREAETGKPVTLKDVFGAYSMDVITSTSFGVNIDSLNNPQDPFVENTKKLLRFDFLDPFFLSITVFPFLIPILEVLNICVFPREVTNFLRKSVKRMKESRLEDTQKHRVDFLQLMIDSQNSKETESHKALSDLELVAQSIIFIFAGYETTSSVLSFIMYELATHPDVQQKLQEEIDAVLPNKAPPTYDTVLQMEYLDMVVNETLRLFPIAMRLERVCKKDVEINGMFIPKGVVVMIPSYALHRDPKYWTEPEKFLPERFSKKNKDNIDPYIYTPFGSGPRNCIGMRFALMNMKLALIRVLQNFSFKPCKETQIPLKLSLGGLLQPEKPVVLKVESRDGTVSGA

Structure (SMILES)	IC50 (Cytochrome P450 1A2)	IC50 (Cytochrome P450 2D6)	IC50 (Cytochrome P450 3A4)	inhibition at 5 min, 30 µM (MAO-A)	ED50 (Staphylococcus aureus [1])	MIC (Streptococcus pneumoniae)	MIC (Staphylococcus aureus [2])	MIC (Staphylococcus aureus [3])	inhibition at 10 min, 30 µM (MAO-B)	MIC (Enterococcus faecalis)	MIC (Moraxella catarrhalis)	MIC (Staphylococcus aureus [4])	ED50 (Staphylococcus aureus [5])	MIC (Enterococcus faecium)	IC50 (Cytochrome P450 2C9)	MIC (Haemophilus influenzae)	MIC (Staphylococcus aureus [6])
CC(=O)NC[C@H]1CN(c2ccc(N3CCN(C(=O)CO)CC3)c(F)c2)C(=O)O1 [EPEREZOLID]	> 20 µM	> 20 µM	> 20 µM	53.6%	1.85 mg/kg	0.125 µg/mL (≈ 0.317 µM)	1 µg/mL (≈ 2.54 µM)	1 µg/mL (≈ 2.54 µM)	20.2%	1 µg/mL (≈ 2.54 µM)	8 µg/mL (≈ 20.3 µM)	32 µg/mL (≈ 81.1 µM)	4.76 mg/kg	2 µg/mL (≈ 5.07 µM)	> 20 µM	4 µg/mL (≈ 10.1 µM)	1 µg/mL (≈ 2.54 µM)
CC(=O)NC[C@H]1CN(c2ccc(N3CCOCC3)c(F)c2)C(=O)O1 [LINEZOLID]	> 20 µM	> 20 µM	> 20 µM	61.3%	1.73 mg/kg				70.4%		8 µg/mL (≈ 23.7 µM)	32 µg/mL (≈ 94.9 µM)	2.02 mg/kg	2 µg/mL (≈ 5.93 µM)	> 20 µM	16 µg/mL (≈ 47.4 µM)	
